ChEMBL document CHEMBL1770060, “Diaryl urea analogues of SB-334867 as orexin-1 receptor antagonists” (Bioorg Med Chem Lett, 2011)
The source made the active and inactive calls. No cut-off for these calls is given here.

What was measured:
[1] = target: T1, Orexin/Hypocretin receptor type 1 (Homo sapiens) (UniProt O43613); assay: Antagonist activity at OX1 receptor expressed in CHO cells assessed as inhibition of orexin-A-induced calcium mobilization by FlexStation assay; type: functional, cell-based
T1 sequence (whole entry): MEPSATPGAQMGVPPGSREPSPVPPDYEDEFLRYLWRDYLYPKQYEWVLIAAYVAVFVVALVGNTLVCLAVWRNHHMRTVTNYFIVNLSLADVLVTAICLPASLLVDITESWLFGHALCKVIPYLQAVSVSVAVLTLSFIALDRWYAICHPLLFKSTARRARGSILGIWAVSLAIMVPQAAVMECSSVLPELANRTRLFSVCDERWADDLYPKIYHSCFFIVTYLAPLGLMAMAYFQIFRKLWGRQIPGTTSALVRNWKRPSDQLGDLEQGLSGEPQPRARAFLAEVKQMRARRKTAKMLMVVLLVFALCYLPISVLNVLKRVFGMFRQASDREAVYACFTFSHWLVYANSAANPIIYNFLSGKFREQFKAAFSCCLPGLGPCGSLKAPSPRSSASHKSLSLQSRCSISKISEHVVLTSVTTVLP
How it was run: (§1)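 Cells stably expressing OX1 or OX2 receptor, dye-loaded 1 h. EC50s came from a three-parameter logistic fit. Ke = [L]/(DR−1), DR = A'/A. Duplicates; ≥3 (OX1) or ≥2 (OX2) independent experiments.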

[2] = target: T2, Orexin receptor type 2 (Homo sapiens) (UniProt O43614); assay: Antagonist activity at OX2 receptor expressed in CHO cells assessed as inhibition of orexin-A-induced calcium mobilization by FlexStation assay; type: functional, cell-based; how it was run: as §1
T2 sequence (whole entry): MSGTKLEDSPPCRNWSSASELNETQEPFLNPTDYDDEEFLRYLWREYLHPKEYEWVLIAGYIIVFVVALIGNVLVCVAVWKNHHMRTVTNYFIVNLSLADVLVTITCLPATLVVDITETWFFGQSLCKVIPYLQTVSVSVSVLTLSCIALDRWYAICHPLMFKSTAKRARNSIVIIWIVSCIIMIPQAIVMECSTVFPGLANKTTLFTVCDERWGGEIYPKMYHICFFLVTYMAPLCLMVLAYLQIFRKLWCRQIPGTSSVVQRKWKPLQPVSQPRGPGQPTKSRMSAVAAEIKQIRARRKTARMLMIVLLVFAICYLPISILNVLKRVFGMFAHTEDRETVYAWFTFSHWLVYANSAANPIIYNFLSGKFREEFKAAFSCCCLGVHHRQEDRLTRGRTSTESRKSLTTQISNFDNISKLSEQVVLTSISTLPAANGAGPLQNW

[3] = target: T1, Orexin/Hypocretin receptor type 1 (Homo sapiens); assay: Agonist activity at OX1 receptor expressed in CHO cells at 10 uM by FlexStation assay; type: functional, cell-based
How it was run: (§2)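 Separate cell lines stably expressing OX1 or OX2 receptor were loaded with calcium-sensitive dye for 1 h. Compounds were tested alone at 10 µM for intrinsic agonist activity, read as a rise in fluorescence (intracellular calcium) on the FlexStation.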

[4] = target: T2, Orexin receptor type 2 (Homo sapiens); assay: Agonist activity at OX2 receptor expressed in CHO cells at 10 uM by FlexStation assay; type: functional, cell-based; how it was run: as §2
[5] = Selectivity ratio of Ke for OX2 receptor to Ke for OX1 receptor

Row | Ke [1] [nM] | Ke [2] [nM] | Activity [3] | Activity [4] | Ratio Ke [5] | SMILES
1 | 13.4 | 1620 | inactive | inactive | – | O=C(Nc1ccc2c(c1)OCO2)Nc1ccnc2c(F)cccc12
2 | 45 | 1190 | inactive | inactive | 50 | Cc1nc2ccc(NC(=O)Nc3ccnc4cccnc34)cc2o1
3 | > 10000 | > 10000 | inactive | inactive | – | CN(C)c1ccc(CC(=O)Nc2ccnc3c(F)cccc23)cc1
4 | 965 | > 10000 | inactive | inactive | > 10 | COc1ccc(NC(=O)Nc2ccnc3c(F)cccc23)cc1OC
